# Data taken from ChEMBL document CHEMBL1641591, “Inhibition of monoamine oxidase by selected C5- and C6-substituted isatin analogues” (Bioorg Med Chem, 2011).
# Columns and labels:
# [1] = target: T1, Amine oxidase [flavin-containing] B (Homo sapiens, UniProt P27338); assay: Inhibition of human recombinant MAOB expressed in insect cells by fluorescence assay; assay type: cell-based
# T1 sequence (P27338 whole entry): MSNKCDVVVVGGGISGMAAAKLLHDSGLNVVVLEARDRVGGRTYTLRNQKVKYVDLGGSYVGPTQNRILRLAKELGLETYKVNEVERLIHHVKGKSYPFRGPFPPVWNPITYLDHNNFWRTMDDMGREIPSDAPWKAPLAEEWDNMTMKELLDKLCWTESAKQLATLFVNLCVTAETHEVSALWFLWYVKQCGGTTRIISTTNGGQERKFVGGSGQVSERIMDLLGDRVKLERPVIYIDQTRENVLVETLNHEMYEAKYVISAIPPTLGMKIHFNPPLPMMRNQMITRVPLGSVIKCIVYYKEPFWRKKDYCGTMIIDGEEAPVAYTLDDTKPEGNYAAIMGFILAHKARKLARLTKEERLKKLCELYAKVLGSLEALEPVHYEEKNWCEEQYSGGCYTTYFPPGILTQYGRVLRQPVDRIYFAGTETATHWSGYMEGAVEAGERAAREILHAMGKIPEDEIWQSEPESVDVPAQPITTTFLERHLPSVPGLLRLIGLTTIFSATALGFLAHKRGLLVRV
# [2] = target: T2, Amine oxidase [flavin-containing] A (Homo sapiens, UniProt P21397); assay: Inhibition of human recombinant MAOA expressed in insect cells at 100 uM by fluorescence assay
# T2 sequence (P21397 whole entry): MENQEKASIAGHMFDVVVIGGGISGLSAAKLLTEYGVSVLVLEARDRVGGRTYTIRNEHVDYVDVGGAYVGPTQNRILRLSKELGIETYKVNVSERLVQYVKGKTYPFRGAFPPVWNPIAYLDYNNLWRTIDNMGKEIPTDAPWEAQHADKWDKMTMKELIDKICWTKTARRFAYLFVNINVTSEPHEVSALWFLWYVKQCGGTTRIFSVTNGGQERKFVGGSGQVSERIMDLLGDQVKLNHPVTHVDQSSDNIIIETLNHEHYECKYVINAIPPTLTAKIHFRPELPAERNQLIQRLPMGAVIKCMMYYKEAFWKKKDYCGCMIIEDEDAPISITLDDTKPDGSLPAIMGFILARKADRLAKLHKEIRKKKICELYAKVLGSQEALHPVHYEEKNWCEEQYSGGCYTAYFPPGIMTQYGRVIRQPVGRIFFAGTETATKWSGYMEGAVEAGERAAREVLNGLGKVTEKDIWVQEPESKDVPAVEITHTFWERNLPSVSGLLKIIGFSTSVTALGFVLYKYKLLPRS
# [3] = target: T2, Amine oxidase [flavin-containing] A; assay: Inhibition of human recombinant MAOA expressed in insect cells by fluorescence assay
# Method in brief: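 Insect-cell microsomal recombinant human MAO-A (0.0075 mg/mL) in 100 mM potassium phosphate, pH 7.4, made isotonic with KCl, with 45 µM kynuramine. Incubated 20 min at 37 °C and stopped with NaOH. 4-Hydroxyquinoline was read by fluorescence (ex 310/em 400 nm) against a calibration curve.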
# Homo sapiens = species: Homo sapiens; assay: Selectivity ratio of Ki for human recombinant MAOA to Ki for human recombinant MAOB
# Method in brief: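 Ki values were obtained from duplicate kynuramine-oxidation IC50 data for insect-cell recombinant human MAO-A and MAO-B by the Cheng–Prusoff equation. […] The ratio is Ki(MAO-A)/Ki(MAO-B).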
# [4] = target: T2, Amine oxidase [flavin-containing] A; assay: Inhibition of human recombinant MAOA expressed in insect cells at 9.76 uM by fluorescence assay; settings: TDE = time-dependent effect
# Method in brief: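 Reversibility test: recombinant human MAO-A (0.03 mg/mL) was preincubated 0, 15, 30 or 60 min at 37 °C with 9.76 µM inhibitor in isotonic pH 7.4 phosphate buffer. […] Residual rate was measured by 4-hydroxyquinoline fluorescence, in triplicate, mean ± SD.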
# [5] = target: T1, Amine oxidase [flavin-containing] B; assay: Inhibition of human recombinant MAOB expressed in insect cells at 2.8 uM by fluorescence assay; settings: TDE = time-dependent effect
# [6] = target: T1, Amine oxidase [flavin-containing] B; assay: Competitive inhibition of human recombinant MAOB expressed in insect cells at 0.125 to 0.5 uM by Lineweaver-Burk plot analysis
# Method in brief: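 Recombinant human MAO-B from insect cells (0.015 mg/mL) was run with 15–90 µM kynuramine, without inhibitor and with 0.125, 0.25 or 0.5 µM inhibitor. The assay was otherwise the standard fluorescence procedure. Lineweaver–Burk plots were fitted by linear regression.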
# [7] = target: T2, Amine oxidase [flavin-containing] A; assay: Competitive inhibition of human recombinant MAOA expressed in insect cells at 2.5 to 10 uM by Lineweaver-Burk plot analysis
# [8] = target: T1, Amine oxidase [flavin-containing] B; assay: Inhibition of human recombinant MAOB expressed in insect cells at 100 uM by fluorescence assay
Compound,IC50 [1],Ki [1],inhibition (INH) [2],IC50 [3],Ki [3],Ratio Ki (Homo sapiens),inhibition (INH) [4],inhibition (INH) [5],inhibition (INH) [6],inhibition (INH) [7],inhibition (INH) [8]
Cl.Nc1ccc(CCCCc2ccccc2)cc1,5.55 µM,2.39 µM,Not Active,–,–,–,–,–,–,–,–
Nc1ccc(Oc2ccc(Cl)cc2)cc1,16.8 µM,7.24 µM,–,29.3 µM,7.72 µM,1.07,–,–,–,–,–
Nc1cccc(OCc2ccccc2)c1 [3-(BENZYLOXY)ANILINE],23.4 µM,10.1 µM,–,466 µM,123 µM,12.2,–,–,–,–,–
Nc1ccc(/C=C/c2ccccc2)cc1 [(E)-4-STYRYLANILINE],6.34 µM,2.73 µM,–,25.3 µM,6.67 µM,2.44,–,–,–,–,–
Nc1cccc(/C=C/c2ccccc2)c1,5.74 µM,2.47 µM,–,30.4 µM,8.01 µM,3.24,–,–,–,–,–
Nc1ccc(OCc2ccccc2)cc1 [4-BENZYLOXYANILINE],12.8 µM,5.51 µM,–,191 µM,50.3 µM,9.13,–,–,–,–,–
O=C1Nc2cc(OCc3ccccc3)ccc2C1=O,0.138 µM,0.059 µM,–,72.4 µM,19.1 µM,321,–,–,–,–,–
Nc1cccc(CCc2ccccc2)c1,–,–,–,355 µM,93.5 µM,–,–,–,–,–,–
Nc1ccc(-c2ccccc2)cc1 [BIPHENYL-4-AMINE],–,–,Not Active,–,–,–,–,–,–,–,Not Active
O=C1Nc2cc(Oc3ccccc3)ccc2C1=O,9.91 µM,4.27 µM,–,62.2 µM,16.4 µM,3.84,–,–,–,–,–
Nc1cccc(Oc2ccccc2)c1 [3-PHENOXYANILINE],–,–,Not Active,–,–,–,–,–,–,–,–
Nc1cccc(-c2ccccc2)c1,–,–,–,68.6 µM,18.1 µM,–,–,–,–,–,Not Active
Nc1ccc(Oc2ccccc2)cc1 [4-PHENOXYANILINE],303 µM,131 µM,–,91.4 µM,24.1 µM,0.185,–,–,–,–,–
O=C1Nc2ccc(Oc3ccc(Cl)cc3)cc2C1=O,0.066 µM,0.028 µM,–,12.2 µM,3.21 µM,113,–,–,–,–,–
Nc1ccc(CCc2ccccc2)cc1,–,–,–,131 µM,34.5 µM,–,–,–,–,–,–

# Continued, in another order:
IC50 [1],Ki [1],inhibition (INH) [2],IC50 [3],Ki [3],Ratio Ki (Homo sapiens),inhibition (INH) [4],inhibition (INH) [5],inhibition (INH) [6],inhibition (INH) [7],Compound,inhibition (INH) [8]
–,–,–,2.72 µM,0.717 µM,–,–,–,–,–,O=C1Nc2cc(/C=C/c3ccccc3)ccc2C1=O [(E)-6-STYRYLISATIN],–
0.00066 µM,0.00028 µM,–,2.19 µM,0.577 µM,2030,–,–,–,–,O=C1Nc2ccc(CCCCc3ccccc3)cc2C1=O,–
0.103 µM,0.044 µM,–,4.62 µM,1.22 µM,27.4,–,–,–,–,O=C1Nc2ccc(OCc3ccccc3)cc2C1=O,–
0.009 µM,0.004 µM,–,0.233 µM,0.061 µM,15.8,–,–,–,–,O=C1Nc2ccc(/C=C/c3ccccc3)cc2C1=O,–
1.4 µM,0.603 µM,–,4.88 µM,1.29 µM,2.13,tde,tde,Active,Active,O=C1Nc2ccc(CCc3ccccc3)cc2C1=O,–
1.19 µM,0.513 µM,–,0.562 µM,0.148 µM,0.289,–,–,–,–,O=C1Nc2ccc(-c3ccccc3)cc2C1=O,–
9.93 µM,4.28 µM,–,6.93 µM,1.83 µM,0.427,–,–,–,–,O=C1Nc2cc(CCc3ccccc3)ccc2C1=O,–
1.54 µM,0.663 µM,–,9.44 µM,2.49 µM,3.75,–,–,–,–,O=C1Nc2ccc(Oc3ccccc3)cc2C1=O,–
8.52 µM,3.67 µM,–,4.64 µM,1.22 µM,0.333,–,–,–,–,O=C1Nc2cc(-c3ccccc3)ccc2C1=O,–
